{"data": "Assay results from different studies", "target": "Casein kinase I isoform alpha (CSNK1A1, Homo sapiens, UniProt P48729)", "note": "Protocols differ between the studies behind these lines."}
{"Compound": "O=C(c1ccc(Nc2ncc(Cl)c(-c3ccc(Cl)s3)n2)cc1)N1CCC(N2CCCC2)CC1", "test": "binding, competition with immobilised ligand", "setting": "1 µM", "remaining binding [%]": 97}
{"Compound": "Nc1ncc2c(n1)-c1c([nH]c3ccc(C#CC4CC4)cc13)CCCC2", "test": "binding, competition with immobilised ligand", "setting": "1 µM", "remaining binding [%]": 93}
{"Compound": "CS(=O)(=O)NCC[C@H](NC(=O)c1cncc2c1cnn2-c1ccc(F)cc1)c1ccnc(S(C)(=O)=O)c1", "test": "cell-free assay, competition with immobilised ligand", "setting": "1 µM", "remaining binding [%]": 100}
{"Compound": "COc1ncc2cc3ccccc3nc2c1C#N", "test": "cell-free assay, competition with immobilised ligand", "setting": "5 µM", "remaining binding [%]": 97}
{"Compound": "CCC(=N\\O)/C(C)=C/c1ccc(F)cc1", "test": "cell-free assay, competition with immobilised ligand", "setting": "1 µM", "remaining binding [%]": 74}
{"Compound": "CCN1CCN(Cc2ccc(C(=O)Nc3ccc(C)c(Oc4ccc5c(c4)CC(=O)N5)c3)cc2C(F)(F)F)CC1", "test": "binding, competition with immobilised ligand", "setting": "1 µM", "remaining binding [%]": 100}
{"Compound": "CNCc1ccccc1-c1csc([C@H](C)Nc2nc(C)nc3cc(OC)c(OC)cc23)c1", "test": "cell-free assay, competition with immobilised ligand", "setting": "1 µM", "remaining binding [%]": 74}
{"Compound": "N[C@H]1CCN(c2nccc(-c3cnn4ncccc34)n2)C1", "test": "binding", "setting": "1 µM", "remaining binding [%]": 41}
{"Compound": "O=C(NCCCN1CCOCC1)c1ccc(Nc2ncc(Cl)c(-c3ccc(Cl)s3)n2)cc1", "test": "binding, competition with immobilised ligand", "setting": "1 µM", "remaining binding [%]": 100}
{"Compound": "O=C(NC[C@@H]1[C@H]2CN(C(=O)OCc3cc(C(F)(F)F)cc(C(F)(F)F)c3)C[C@@H]12)c1ccc2[nH]nnc2c1", "test": "cell-free assay, competition with immobilised ligand", "setting": "1 µM", "remaining binding [%]": 100}
{"Compound": "COc1ccnn2ncc(-c3ccnc(N(C)C)n3)c12", "test": "binding", "setting": "1 µM", "remaining binding [%]": 55}
{"Compound": "O=C(NCC1CCOCC1)c1n[nH]cc1NC(=O)c1c(F)cccc1F", "test": "binding, competition with immobilised ligand", "setting": "1 µM", "remaining binding [%]": 77}
{"Compound": "CN(c1nccc(-c2cnn3ncccc23)n1)C1CC1", "test": "binding", "setting": "1 µM", "remaining binding [%]": 88}
{"Compound": "CCCCN(CCCC)C(=O)CN1C[C@H](c2cc(OC)c3c(c2)OCO3)[C@@H](C(=O)O)[C@@H]1CC(C)(C)CCC", "test": "cell-free assay, competition with immobilised ligand", "setting": "1 µM", "remaining binding [%]": 98.1}
{"Compound": "CN(C)c1nccc(-c2cnc3ncccn23)n1", "test": "binding", "setting": "1 µM", "remaining binding [%]": 36}
{"Compound": "CNC(=O)[C@@H]1CC[C@@H](n2c(-c3ccc4cnccc4c3)nc3ccc(C(=O)NCc4cccc(C(N)=O)c4)cc32)C1", "test": "binding, competition with immobilised ligand", "setting": "1 µM", "remaining binding [%]": 99}
{"Compound": "C[C@@H]1CCN(c2nccc(-c3cnn4ncccc34)n2)C1", "test": "binding", "setting": "1 µM", "remaining binding [%]": 61}
{"Compound": "CNC(=O)Nc1ccc2c(c1)CC[C@@]21OC(=O)N(CC(=O)N(Cc2ccc(F)cc2)[C@@H](C)C(F)(F)F)C1=O", "test": "cell-free assay, competition with immobilised ligand", "setting": "1 µM", "remaining binding [%]": 93}
{"Compound": "Cc1cnn2ncc(-c3ccnc(N(C)C)n3)c2c1", "test": "binding", "setting": "1 µM", "remaining binding [%]": 43}
{"Compound": "C=CC(=O)N1CCC(C(=O)NCC(=O)N2CCN(c3nc(-c4cnc(N)nc4C(F)F)nc(N4CCOCC4)n3)CC2)CC1", "test": "binding, competition with immobilised ligand", "setting": "1 µM", "remaining binding [%]": 89}
{"Compound": "CC1CCCN1c1nccc(-c2cnn3ncccc23)n1 (stereo not shown)", "test": "binding", "setting": "1 µM", "remaining binding [%]": 100}
{"Compound": "O=C(c1ccc(Nc2ncc(Cl)c(-c3cc4ccccc4s3)n2)cc1)N1CCC(N2CCCC2)CC1", "test": "binding, competition with immobilised ligand", "setting": "1 µM", "remaining binding [%]": 67}
